ChEMBL document CHEMBL1932966, “Pyrrolo- and pyrazolo-[3,4-e][1,2,4]triazolo[1,5-c]pyrimidines as adenosine receptor antagonists” (Bioorg Med Chem, 2012)

What was measured:
Adenosine receptor A3 [1] = target: T1, Adenosine receptor A3 (Homo sapiens, UniProt P0DMS8); experiment: Displacement of [3H]-MRE-3008-F20 from human adenosine A3 receptor expressed in CHO cells after 120 mins by liquid scintillation counting; format: cell-based
T1 sequence (P0DMS8 whole entry): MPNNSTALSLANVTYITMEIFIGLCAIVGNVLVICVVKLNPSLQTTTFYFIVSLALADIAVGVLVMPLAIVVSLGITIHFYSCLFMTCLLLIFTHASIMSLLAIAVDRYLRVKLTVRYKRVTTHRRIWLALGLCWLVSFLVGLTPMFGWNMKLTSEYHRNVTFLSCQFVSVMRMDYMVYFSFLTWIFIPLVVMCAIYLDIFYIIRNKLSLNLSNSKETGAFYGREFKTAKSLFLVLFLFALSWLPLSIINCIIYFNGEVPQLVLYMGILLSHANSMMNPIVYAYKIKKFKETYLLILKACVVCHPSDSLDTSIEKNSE

Adenosine receptor A2a [2] = target: T2, Adenosine receptor A2a (Homo sapiens, UniProt P29274); experiment: Displacement of [3H]-ZM 241385 from human adenosine A2A receptor expressed in CHO cells after 60 mins by liquid scintillation counting; format: cell-based
[3] = target: Adenosine receptor A2B (Homo sapiens) (UniProt P29275); conditions: CHO, at 1 µM
[4] = target: T3, Adenosine receptor A1 (Homo sapiens) (UniProt P30542); experiment: Displacement of [3H]-DPCPX from human adenosine A1 receptor expressed in CHO cells at 1 uM after 120 mins by liquid scintillation counting; format: cell-based
T3 sequence (whole entry): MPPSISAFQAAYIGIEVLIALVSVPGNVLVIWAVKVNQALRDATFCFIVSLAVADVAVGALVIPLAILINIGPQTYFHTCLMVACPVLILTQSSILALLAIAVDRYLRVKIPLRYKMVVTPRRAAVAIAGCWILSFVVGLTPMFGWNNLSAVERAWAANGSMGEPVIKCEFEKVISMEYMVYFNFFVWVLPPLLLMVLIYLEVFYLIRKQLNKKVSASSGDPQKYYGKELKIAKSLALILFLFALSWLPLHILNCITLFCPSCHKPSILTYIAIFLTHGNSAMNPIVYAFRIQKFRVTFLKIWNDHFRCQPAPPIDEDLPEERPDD
How it was run: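 Percent inhibition at a single concentration of 1 nM [3H]DPCPX binding to hA1-CHO membranes in 50 mM Tris HCl, pH 7.4. Membranes were pretreated with 2 IU/mL adenosine deaminase for 30 min at 37 °C. Incubation was 120 min at 25 °C, and bound label was separated by GF/B glass-fibre filtration.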

Adenosine receptor A2b [5] = target: T4, Adenosine receptor A2b (Homo sapiens, UniProt P29275); format: functional, cell-based, CHO
T4 sequence (P29275 whole entry): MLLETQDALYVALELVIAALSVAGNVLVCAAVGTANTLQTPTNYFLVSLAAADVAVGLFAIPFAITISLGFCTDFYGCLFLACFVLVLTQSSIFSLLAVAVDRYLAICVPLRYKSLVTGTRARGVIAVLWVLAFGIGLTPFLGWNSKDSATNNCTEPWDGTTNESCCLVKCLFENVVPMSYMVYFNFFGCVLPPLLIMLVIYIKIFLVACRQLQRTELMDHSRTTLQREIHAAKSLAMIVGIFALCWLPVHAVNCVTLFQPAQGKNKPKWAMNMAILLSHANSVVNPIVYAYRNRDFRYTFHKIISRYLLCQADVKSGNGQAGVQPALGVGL

[6] = target: T5, Adenosine receptor A3 (Homo sapiens) (UniProt P0DMS8); experiment: Displacement of [3H]-MRE-3008-F20 from human adenosine A3 receptor expressed in CHO cells at 1 uM after 120 mins by liquid scintillation counting; format: cell-based
T5 sequence (whole entry): T1 sequence (P0DMS8 whole entry)
How it was run: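 Membranes from hA3-CHO cells in 50 mM Tris HCl, 10 mM MgCl2, 1 mM EDTA, pH 7.4, pretreated with adenosine deaminase (2 IU/mL, 30 min, 37 °C). Incubation 120 min at 4 °C. Non-specific binding with unlabelled MRE3008F20. GF/B filtration.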

Adenosine receptor A1 = target: T6, Adenosine receptor A1 (Homo sapiens, UniProt P30542); experiment: Displacement of [3H]-DPCPX from human adenosine A1 receptor expressed in CHO cells after 120 mins by liquid scintillation counting; format: cell-based
T6 sequence (P30542 whole entry): T3 sequence (whole entry)

Adenosine receptor A2a [7] = target: T2, Adenosine receptor A2a; experiment: Displacement of [3H]-ZM 241385 from human adenosine A2A receptor expressed in CHO cells at 1 uM after 60 mins by liquid scintillation counting; format: cell-based
Adenosine receptor A3 [8] = target: T1, Adenosine receptor A3; experiment: Antagonist activity at human adenosine A3 receptor expressed in forskolin-stimulated CHO cells assessed as inhibition of Cl-IB-MECA-induced cAMP production by competition protein binding assay; format: functional, cell-based
How it was run: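 CHO cells stably expressing human A3 receptor were harvested with dilute trypsin and preincubated for 10 min at 37 °C in pH 7.4 buffer with 2 IU/mL adenosine deaminase and the phosphodiesterase inhibitor Ro 20-1724. Antagonism of 100 nM Cl-IB-MECA was run with forskolin present. The reaction was stopped with cold 6% TCA and extracted with ether. cAMP was read against [3H]cAMP and bovine adrenal binding protein. IC50 came from sigmoid fitting.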

Adenosine receptor A2b [9] = target: T4, Adenosine receptor A2b; experiment: biochemical

T2 sequence (P29274 whole entry): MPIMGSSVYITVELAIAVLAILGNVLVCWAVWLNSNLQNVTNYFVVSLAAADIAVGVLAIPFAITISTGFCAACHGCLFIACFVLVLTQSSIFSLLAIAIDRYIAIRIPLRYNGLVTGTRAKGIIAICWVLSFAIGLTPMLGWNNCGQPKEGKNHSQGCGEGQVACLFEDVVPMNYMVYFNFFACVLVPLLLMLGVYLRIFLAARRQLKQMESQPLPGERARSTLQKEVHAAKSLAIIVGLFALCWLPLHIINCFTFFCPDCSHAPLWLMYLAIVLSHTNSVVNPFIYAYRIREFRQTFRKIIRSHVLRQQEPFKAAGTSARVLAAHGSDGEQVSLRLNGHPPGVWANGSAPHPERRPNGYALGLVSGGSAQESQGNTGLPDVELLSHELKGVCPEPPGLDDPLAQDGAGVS

Ki (Adenosine receptor A3 [1]) | Ki (Adenosine receptor A2a [2]) | inhibition [3] | inhibition [4] | IC50 (Adenosine receptor A2b [5]) | inhibition [6] | Ki (Adenosine receptor A1) | inhibition (Adenosine receptor A2a [7]) | IC50 (Adenosine receptor A3 [8]) | Ki (Adenosine receptor A2b [9]) | SMILES
161 nM | 20 nM |  |  | 32 nM |  | 61 nM |  |  |  | CCCn1ncc2nc(NC(=O)Nc3ccc(OC)cc3)n3nc(-c4ccco4)nc3c21
50 nM | 208 nM |  |  | 863 nM |  | 240 nM |  | 250 nM |  | CCCn1cc2nc(NC(=O)Nc3ccc(OC)cc3)n3nc(-c4ccco4)nc3c2n1
110 nM | 222 nM |  |  | 580 nM |  | 923 nM |  |  |  | COc1ccc(NC(=O)Nc2nc3cn(C)nc3c3nc(-c4ccco4)nn23)cc1
> 1000 nM | > 1000 nM | 32% | 38% | > 1000 nM | 25% | > 1000 nM | 32% |  |  | COc1ccc(NC(=O)Nc2nc3cnn(CCCc4ccccc4)c3c3nc(-c4ccco4)nn23)cc1
61 nM | 68 nM |  |  | 122 nM |  | 129 nM |  |  |  | COc1ccc(NC(=O)Nc2nc3cnn(C)c3c3nc(-c4ccco4)nn23)cc1
314 nM | 672 nM |  |  | 548 nM |  | 753 nM |  |  |  | COc1ccc(NC(=O)Nc2nc3cn(CCc4ccccc4)nc3c3nc(-c4ccco4)nn23)cc1
815 nM | > 1000 nM | 31% | 35% | > 1000 nM |  | > 1000 nM | 31% |  |  | COc1ccc(NC(=O)Nc2nc3cn(CCCc4ccccc4)nc3c3nc(-c4ccco4)nn23)cc1
13 nM | 130 nM | 12% |  | > 1000 nM |  | 210 nM |  |  |  | COc1ccc(NC(=O)Nc2nc3cn(CCCc4ccccc4)cc3c3nc(-c4ccco4)nn23)cc1
10 nM | 200 nM |  |  | 906 nM |  | 743 nM |  | 50 nM |  | CCCn1cc2nc(NC(=O)Nc3ccc(OC)cc3)n3nc(-c4ccco4)nc3c2c1
603 nM | 42 nM |  |  | 319 nM |  | 33 nM |  |  |  | Nc1nc2cnn(CCc3ccccc3)c2c2nc(-c3ccco3)nn12
12 nM | 148 nM |  |  | 740 nM |  | 178 nM |  |  |  | COc1ccc(NC(=O)Nc2nc3cn(CCc4ccccc4)cc3c3nc(-c4ccco4)nn23)cc1
208 nM | 626 nM |  |  | 772 nM |  | 524 nM |  |  |  | COc1ccc(NC(=O)Nc2nc3cnn(CCc4ccccc4)c3c3nc(-c4ccco4)nn23)cc1
15 nM | 500 nM |  |  | 838 nM |  | 800 nM |  | 75 nM |  | COc1ccc(NC(=O)Nc2nc3cn(C)cc3c3nc(-c4ccco4)nn23)cc1

More lines, now with the values behind:

SMILES | Ki (Adenosine receptor A3 [1]) | Ki (Adenosine receptor A2a [2]) | inhibition [3] | inhibition [4] | IC50 (Adenosine receptor A2b [5]) | inhibition [6] | Ki (Adenosine receptor A1) | inhibition (Adenosine receptor A2a [7]) | IC50 (Adenosine receptor A3 [8]) | Ki (Adenosine receptor A2b [9])
CN1CCN(c2nc3cnn(C)c3c3nc(-c4ccco4)nn23)CC1 | > 1000 nM | > 1000 nM | 2% | 5% | > 1000 nM | 1% | > 1000 nM | 2% |  | 
Nc1nc2cn(CCc3ccccc3)nc2c2nc(-c3ccco3)nn12 | 315 nM | 9.2 nM |  |  | 27 nM |  | 4.9 nM |  |  | 
CCCn1cc2nc(N)n3nc(-c4ccco4)nc3c2n1 | 432 nM | 17 nM |  |  | 45 nM |  | 22 nM |  |  | 
Nc1nc2cn(CCCc3ccccc3)cc2c2nc(-c3ccco3)nn12 | 241 nM | 50 nM |  |  | 251 nM |  | 18 nM |  |  | 
Cn1cc2nc(N)n3nc(-c4ccco4)nc3c2c1 | 50 nM | 20 nM |  |  | 42 nM |  | 100 nM |  |  | 
Cn1ncc2nc(N3CCN(c4ccccc4)CC3)n3nc(-c4ccco4)nc3c21 | > 1000 nM | > 1000 nM | 5% | 8% | > 1000 nM | 1% | > 1000 nM | 9% |  | 
Cn1ncc2nc(N)n3nc(-c4ccco4)nc3c21 | 749 nM | 3.6 nM |  |  | 31 nM |  | 10 nM |  |  | 
Nc1nc2cn(CCc3ccccc3)cc2c2nc(-c3ccco3)nn12 | 124 nM | 3.9 nM |  |  | 46 nM |  | 4.3 nM |  |  | 
Cn1ncc2nc(NC3CCCCC3)n3nc(-c4ccco4)nc3c21 | 507 nM | 119 nM |  |  | 915 nM |  | 12 nM |  |  | 
CCCn1ncc2nc(N)n3nc(-c4ccco4)nc3c21 | 83 nM | 12 nM |  |  | 40 nM |  | 14 nM |  | 500 nM | 
Nc1nc2cn(CCCc3ccccc3)nc2c2nc(-c3ccco3)nn12 | 526 nM | 11 nM |  |  | 32 nM |  | 7.1 nM |  |  | 
Cn1cc2nc(N)n3nc(-c4ccco4)nc3c2n1 | 125 nM | 8.1 nM |  |  | 33 nM |  | 30 nM |  |  | 
Nc1nc2cnn(CCCc3ccccc3)c2c2nc(-c3ccco3)nn12 | 802 nM | 122 nM |  |  | 595 nM |  | 85 nM |  |  | 
Cn1cc2nc(NC(=O)Nc3ccncc3)n3nc(-c4ccco4)nc3c2c1 | 111 nM | > 1000 nM | 8% |  | > 1000 nM |  | 355 nM | 13% |  | 
Nc1nc2c(cnn2CCCc2ccccc2)c2nc(-c3ccco3)nn12 [SCH-63390] | > 10000 nM |  |  |  |  |  |  |  |  | > 10 µM
Nc1nc2c(cnn2CCc2ccccc2)c2nc(-c3ccco3)nn12 [SCH-58261] | > 10000 nM |  |  |  |  |  |  |  |  | 
Cn1ncc2nc(N3CCOCC3)n3nc(-c4ccco4)nc3c21 | > 1000 nM | > 1000 nM | 4% | 6% | > 1000 nM | 1% | > 1000 nM | 4% |  | 
CCCn1cc2nc(N)n3nc(-c4ccco4)nc3c2c1 | 55 nM | 30 nM |  |  | 90 nM |  | 35 nM |  |  | 
